According to ChEMBL document CHEMBL4725358 (J Med Chem, 2020):
The source made the active and inactive calls. The calls are words filed in the database; no cut-off is given here.

Legend:
Assay type in all cases: cell-based
[1] = molecular target: Probable G-protein coupled receptor 34 (Mus musculus) (UniProt Q9R1K6); experiment: Agonist activity at mouse GPR34 expressed in HEK293 cells co-transfected with AP-TGFalpha/Galphaq/i1 assessed as induction of ectodomain shedding of membrane bound AP-TGFalpha after 1 hr by p-NPP substrate based microplate reader analysis relative to control
Sequence of Probable G-protein coupled receptor 34 (Mus musculus) (Q9R1K6 whole entry, the tested form may be a part): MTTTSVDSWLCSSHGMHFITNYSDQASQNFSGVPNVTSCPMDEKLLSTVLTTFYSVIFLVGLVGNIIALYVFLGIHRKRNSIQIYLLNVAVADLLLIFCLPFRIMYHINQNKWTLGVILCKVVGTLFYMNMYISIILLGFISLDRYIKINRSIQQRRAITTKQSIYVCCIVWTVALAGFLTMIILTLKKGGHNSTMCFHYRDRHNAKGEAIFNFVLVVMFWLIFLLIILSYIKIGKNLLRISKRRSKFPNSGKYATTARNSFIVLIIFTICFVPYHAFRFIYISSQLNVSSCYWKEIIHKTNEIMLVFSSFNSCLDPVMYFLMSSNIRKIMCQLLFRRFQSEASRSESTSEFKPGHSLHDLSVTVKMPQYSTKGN
Method in brief: (§1)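 HEK293 cells transiently transfected with AP-TGFα, chimeric Gα and mouse GPR34 vectors, then treated with compound. Empty-vector cells (AP-TGFα plus chimeric Gα) served as background. Receptor-specific AP-TGFα release was taken after subtracting that background, and concentration-response curves gave EC50 and Emax. Mean and SEM of 3−8 independent experiments.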

[2] = molecular target: Putative P2Y purinoceptor 10 (Mus musculus) (UniProt Q8BFU7); experiment: Agonist activity at mouse P2Y10 expressed in HEK293 cells co-transfected with AP-TGFalpha/Galphaq/i1 assessed as induction of ectodomain shedding of membrane bound AP-TGFalpha after 1 hr by p-NPP substrate based microplate reader analysis relative to positive control
Sequence of Putative P2Y purinoceptor 10 (Mus musculus) (Q8BFU7 whole entry, the tested form may be a part): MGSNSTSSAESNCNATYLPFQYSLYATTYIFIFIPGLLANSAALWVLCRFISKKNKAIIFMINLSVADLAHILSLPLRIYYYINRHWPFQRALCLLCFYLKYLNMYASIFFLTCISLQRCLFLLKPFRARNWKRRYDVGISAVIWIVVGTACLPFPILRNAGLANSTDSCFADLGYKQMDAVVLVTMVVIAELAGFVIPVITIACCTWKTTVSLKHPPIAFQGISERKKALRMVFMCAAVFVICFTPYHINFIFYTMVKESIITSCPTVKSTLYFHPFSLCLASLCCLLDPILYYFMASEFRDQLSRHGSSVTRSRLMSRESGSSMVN
Method in brief: (§2)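 Run the same way as the GPR34 shedding assay, but with a mouse P2Y10 expression vector in HEK293 cells alongside AP-TGFα and chimeric Gα. Receptor-specific AP-TGFα release was found by subtracting the empty-vector background. EC50 and Emax came from concentration-response curves. Mean and SEM of 3−8 independent experiments.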

[3] = molecular target: Probable G-protein coupled receptor 34 (Mus musculus) (UniProt Q9R1K6); experiment: Agonist activity at mouse GPR34 expressed in HEK293 cells co-transfected with AP-TGFalpha/Galphaq/i1 assessed as induction of ectodomain shedding of membrane bound AP-TGFalpha after 1 hr by p-NPP substrate based microplate reader analysis relative to positive control; method in brief: as §1
[4] = molecular target: Putative P2Y purinoceptor 10 (Mus musculus) (UniProt Q8BFU7); experiment: Agonist activity at mouse P2Y10 expressed in HEK293 cells co-transfected with AP-TGFalpha/Galphaq/i1 assessed as induction of ectodomain shedding of membrane bound AP-TGFalpha after 1 hr by p-NPP substrate based microplate reader analysis relative to control; method in brief: as §2
[5] = molecular target: Probable G-protein coupled receptor 34 (Mus musculus, UniProt Q9R1K6); experiment: Agonist activity at mouse GPR34 expressed in HEK293 cells co-transfected with AP-TGFalpha/Galphaq/i1 assessed as induction of ectodomain shedding of membrane bound AP-TGFalpha after 1 hr by p-NPP substrate based microplate reader analysis; details: read-out: EC50; method in brief: as §1
Sequence of Probable G-protein coupled receptor 34 (Q9R1K6 whole entry, the tested form may be a part): as the sequence (Q9R1K6 whole entry, the tested form may be a part) above

[6] = molecular target: Putative P2Y purinoceptor 10 (Mus musculus, UniProt Q8BFU7); experiment: Agonist activity at mouse P2Y10 expressed in HEK293 cells co-transfected with AP-TGFalpha/Galphaq/i1 assessed as induction of ectodomain shedding of membrane bound AP-TGFalpha after 1 hr by p-NPP substrate based microplate reader analysis; method in brief: as §2
Sequence of Putative P2Y purinoceptor 10 (Q8BFU7 whole entry, the tested form may be a part): as the sequence (Q8BFU7 whole entry, the tested form may be a part) above

[7] = molecular target: T1, G protein-coupled receptor 34a (Danio rerio, UniProt Q6XCC7); experiment: Agonist activity at zebrafish GPR34 type a expressed in HEK293 cells co-transfected with AP-TGFalpha/Galphaq/i1 assessed as induction of ectodomain shedding of membrane bound AP-TGFalpha after 1 hr by p-NPP substrate based microplate reader analysis
T1 sequence (Q6XCC7 whole entry): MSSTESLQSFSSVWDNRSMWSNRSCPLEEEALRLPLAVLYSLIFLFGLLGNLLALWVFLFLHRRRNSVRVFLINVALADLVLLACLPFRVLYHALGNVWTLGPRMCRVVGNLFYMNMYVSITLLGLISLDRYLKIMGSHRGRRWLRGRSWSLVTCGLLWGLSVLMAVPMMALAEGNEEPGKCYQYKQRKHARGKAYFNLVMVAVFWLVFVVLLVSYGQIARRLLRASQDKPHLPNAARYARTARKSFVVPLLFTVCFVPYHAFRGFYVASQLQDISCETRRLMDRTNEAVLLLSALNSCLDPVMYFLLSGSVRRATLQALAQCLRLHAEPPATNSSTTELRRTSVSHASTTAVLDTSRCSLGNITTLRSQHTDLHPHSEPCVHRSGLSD

[8] = molecular target: T2, G protein-coupled receptor 34b (Danio rerio, UniProt B0S6P9); experiment: Agonist activity at zebrafish GPR34 type b expressed in HEK293 cells co-transfected with AP-TGFalpha/Galphaq/i1 assessed as induction of ectodomain shedding of membrane bound AP-TGFalpha after 1 hr by p-NPP substrate based microplate reader analysis
T2 sequence (B0S6P9 whole entry): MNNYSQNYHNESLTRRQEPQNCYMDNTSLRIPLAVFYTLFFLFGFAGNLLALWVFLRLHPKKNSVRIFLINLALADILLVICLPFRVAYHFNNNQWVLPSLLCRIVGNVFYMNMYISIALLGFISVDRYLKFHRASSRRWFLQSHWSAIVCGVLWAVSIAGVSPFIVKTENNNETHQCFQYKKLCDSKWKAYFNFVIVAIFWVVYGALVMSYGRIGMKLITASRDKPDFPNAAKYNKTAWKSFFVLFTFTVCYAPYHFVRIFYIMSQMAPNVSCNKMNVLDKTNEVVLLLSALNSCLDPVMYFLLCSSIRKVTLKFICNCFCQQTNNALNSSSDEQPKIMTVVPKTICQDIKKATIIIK

Row | Structure (SMILES) | Emax [1] | fold change (FC) ([2]; filed as agonist) | fold change (FC) [3] | Emax [4] | EC50 [5] | EC50 [6] | EC50 [7] | EC50 [8] | fold change (FC) [2] | fold change (FC) ([3]; filed as agonist)
1 | CCCCCCCCCCCOc1ccccc1CCC(=O)O[C@H]1CCOC[C@H]1OP(=O)(O)OC[C@H](N)C(=O)O | inactive | 0.0012 | inactive | 3.2% | > 3000 nM | 420 nM | – | – | – | –
2 | CCCCCCCCCCCOc1ccccc1CCC(=O)O[C@H]1COCC[C@@H]1OP(=O)(O)OC[C@H](N)C(=O)O | inactive | 0.0085 | inactive | 12.4% | > 3000 nM | 150 nM | – | – | – | –
3 | CCCCCCCC/C=C\CCCCCCCC(=O)OCCOP(=O)(O)OC[C@H](N)C(=O)O | inactive | 0.02 | inactive | 10.6% | > 3000 nM | 66 nM | – | – | – | –
4 | CCCCCCCCCCCOc1ccccc1CCC(=O)OC1COCCC1OP(=O)(O)OC[C@H](N)C(=O)O (single isomer, unassigned) | 3.7% | 0.00079 | – | 8.6% | 340 nM | 1300 nM | – | – | – | 0.1
5 | CCCCCCCC/C=C\CCCCCCCC(=O)OCCCCCOP(=O)(O)OC[C@H](N)C(=O)O | 4.6% | 0.0061 | – | 10.8% | 470 nM | 240 nM | – | – | – | 0.076
6 | CCCCCCCC/C=C\CCCCCCCC(=O)OC[C@H](COC)OP(=O)(O)OC[C@H](N)C(=O)O | 7.5% | – | – | inactive | 620 nM | > 3000 nM | – | – | inactive | 0.13
7 | CCCCCCCC/C=C\CCCCCCCC(=O)OCCCCOP(=O)(O)OC[C@H](N)C(=O)O | 4.4% | 0.029 | – | 13.1% | 320 nM | 53 nM | – | – | – | 0.12
8 | CCCCCCCC/C=C\CCCCCCCC(=O)O[C@@H](C)COP(=O)(O)OC[C@H](N)C(=O)O | inactive | 0.0034 | inactive | 11.6% | > 3000 nM | 390 nM | – | – | – | –
9 | CCCCCCCC/C=C\CCCCCCCC(=O)O[C@H](C)COP(=O)(O)OC[C@H](N)C(=O)O | 6.1% | 0.02 | – | 11.4% | 250 nM | 79 nM | – | – | – | 0.22
10 | CCCCCCCCCCCOc1ccccc1CCC(=O)O[C@@H]1CCOC[C@@H]1OP(=O)(O)OC[C@H](N)C(=O)O | 8.9% | 0.00089 | – | 19.3% | 220 nM | 1300 nM | – | – | – | 0.61
11 | CCCCCCCC/C=C\CCCCCCCC(=O)OC[C@@H](COCc1ccccc1)OP(=O)(O)OC[C@H](N)C(=O)O | 9.6% | 0.00075 | – | 7.3% | 880 nM | 1400 nM | – | – | – | 0.13
12 | CCCCCCCCCCCOc1ccccc1CCC(=O)OCCOP(=O)(O)OC[C@H](N)C(=O)O | 4.8% | 0.32 | – | 12.7% | 330 nM | 5.7 nM | – | – | – | 0.12
13 | CCCCCCCC/C=C\CCCCCCCC(=O)OCCCOP(=O)(O)OC[C@H](N)C(=O)O | 6.2% | 0.11 | – | 13.7% | 540 nM | 20 nM | – | – | – | 0.12

Continued, values first:

Row | Emax [1] | fold change (FC) ([2]; filed as agonist) | fold change (FC) [3] | Emax [4] | EC50 [5] | EC50 [6] | EC50 [7] | EC50 [8] | fold change (FC) [2] | fold change (FC) ([3]; filed as agonist) | Structure (SMILES)
14 | – | – | – | – | 5 nM | > 3000 nM | > 3000 nM | 1200 nM | – | – | CCOC[C@H](COC(=O)CCc1ccccc1OCc1cccc(Oc2ccccc2)c1)OP(=O)(O)OC[C@H](N)C(=O)O
15 | 12.9% | – | – | inactive | 11 nM | > 3000 nM | – | – | inactive | 12 | CCCCCCCC/C=C\CCCCCCCC(=O)OC[C@@H](COC)OP(=O)(O)OC[C@H](N)C(=O)O
16 | 11.2% | 0.034 | – | 11.3% | 170 nM | 37 nM | – | – | – | 0.56 | CCCCCCCC/C=C\CCCCCCCC(=O)OC[C@H](C)OP(=O)(O)OC[C@H](N)C(=O)O
17 | 12.3% | – | – | inactive | 3.5 nM | > 3000 nM | – | – | inactive | 29 | CCCCCCCC/C=C\CCCCCCCC(=O)OC[C@@H](COCC)OP(=O)(O)OC[C@H](N)C(=O)O
18 | 12.6% | 0.00074 | – | 3.2% | 12 nM | 420 nM | – | – | – | 10 | C#CCOC[C@H](COC(=O)CCCCCCC/C=C\CCCCCCCC)OP(=O)(O)OC[C@H](N)C(=O)O
19 | 12.4% | 0.0013 | – | 20.8% | 220 nM | 2300 nM | – | – | – | 0.44 | N[C@@H](COP(=O)(O)OCCOC(=O)CCc1ccccc1OCc1cccc(Oc2ccccc2)c1)C(=O)O
20 | 12.8% | 0.0054 | – | 12.4% | 24 nM | 250 nM | – | – | – | 4.8 | CCCCCCCC/C=C\CCCCCCCC(=O)OC[C@@H](C)OP(=O)(O)OC[C@H](N)C(=O)O
21 | 13.5% | – | – | inactive | 5.7 nM | > 3000 nM | – | – | inactive | 21 | COC[C@H](COC(=O)CCc1ccccc1OCc1cccc(Oc2ccccc2)c1)OP(=O)(O)OC[C@H](N)C(=O)O
22 | 10% | 0.039 | – | 11.4% | 2.9 nM | 26 nM | – | – | – | 32 | CCCCCCCCCCCOc1ccccc1CCC(=O)OC1COCC[C@H]1OP(=O)(O)OC[C@H](N)C(=O)O (single isomer, unassigned)
23 | 9.7% | 0.0088 | – | 2.5% | 160 nM | 70 nM | – | – | – | 0.52 | CCCCCCCC/C=C\CCCCCCCC(=O)O[C@H](COC)COP(=O)(O)OC[C@H](N)C(=O)O
24 | 12% | 0.0099 | – | 13.8% | 6.3 nM | 170 nM | – | – | – | 16 | C[C@H](COP(=O)(O)OC[C@H](N)C(=O)O)OC(=O)CCc1ccccc1OCc1cccc(Oc2ccccc2)c1
25 | 12.2% | – | – | inactive | 6.1 nM | > 3000 nM | – | – | inactive | 17 | CCCCCCCC/C=C\CCCCCCCC(=O)OC[C@@H](COCCC)OP(=O)(O)OC[C@H](N)C(=O)O
26 | 12.4% | 0.0056 | – | 13.2% | 9 nM | 290 nM | – | – | – | 11 | C[C@H](COC(=O)CCc1ccccc1OCc1cccc(Oc2ccccc2)c1)OP(=O)(O)OC[C@H](N)C(=O)O
27 | 6.4% | 0.0018 | – | 12% | 63 nM | 840 nM | – | – | – | 1.3 | CCCCCCCCCCCOc1ccccc1CCC(=O)O[C@@H]1COCCC1OP(=O)(O)OC[C@H](N)C(=O)O (single isomer, unassigned)
